The source made the active and inactive calls. The calls are words filed in the database; no cut-off is given here.
Experiments:
A549 [1] = experiment: (§1) Inhibition of NFkappaB-mediated ICAM1 expression in IL1alpha-stimulated human A549 cells treated 1 hr before IL1alpha challenge measured after 6 hrs by ELISA; format: cell-based
Procedure, shortened: (§2)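 A549 cells preincubated 1 h with serial dilutions of compound, then stimulated with IL-1α (0.25 ng/mL) or TNF-α (2.5 ng/mL) for 6 h with compound still present. Cell-surface ICAM-1 (%) by cell ELISA on triplicate cultures. IC50 (µM) is the mean of at least three independent experiments.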

[2] = as §1; format: cell-based; procedure, shortened: as §2
A549 [3] = experiment: (§3) Inhibition of NFkappaB-mediated ICAM1 expression in TNFalpha-stimulated human A549 cells treated 1 hr before TNFalpha challenge measured after 6 hrs by ELISA; format: cell-based; procedure, shortened: as §2
[4] = as §3; format: cell-based; procedure, shortened: as §2
A549 [5] = experiment: Cytotoxicity against human A549 cells after 24 hrs by MTT assay; format: cell-based; conditions: a549, 24 h
Procedure, shortened: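 A549 cells exposed to serial dilutions of compound for 24 h. Viability (%) by MTT assay on triplicate cultures. IC50 (µM) is the mean of four independent experiments.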

A549 [6] = experiment: Inhibition of IL1alpha-induced IkappaBalpha degradation in human A549 cells at 100 uM incubated for 1 hr prior IL1alpha challenge measured after 15 mins by Western blot analysis; format: functional, cell-based
Procedure, shortened: (§4)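 A549 cells preincubated 1 h with compound at the stated concentrations, then given IL-1α (0.25 ng/mL) or TNF-α (2.5 ng/mL). IκBα degradation then monitored.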

A549 [7] = experiment: Inhibition of TNF-alpha-induced IkappaBalpha degradation in human A549 cells at 100 uM incubated for 1 hr prior TNFalpha challenge measured after 15 mins by Western blot analysis; format: functional, cell-based; procedure, shortened: as §4
[8] = Selectivity ratio of IC50 for human A549 cells to IC50 for NFkappaB-mediated ICAM1 expression in human A549 cells; format: ADME, cell-based; conditions: read-out: Ratio IC50
[9] = molecular target: T1, NF-kappa-B inhibitor alpha (Homo sapiens) (UniProt P25963); experiment: Inhibition of IL1alpha-induced IkappaBalpha phosphorylation in human A549 cells at 100 uM incubated for 1 hr prior IL1alpha challenge measured after 15 mins by Western blot analysis in the presence of proteasome inhibitor MG-132; format: cell-based
T1 sequence (whole entry): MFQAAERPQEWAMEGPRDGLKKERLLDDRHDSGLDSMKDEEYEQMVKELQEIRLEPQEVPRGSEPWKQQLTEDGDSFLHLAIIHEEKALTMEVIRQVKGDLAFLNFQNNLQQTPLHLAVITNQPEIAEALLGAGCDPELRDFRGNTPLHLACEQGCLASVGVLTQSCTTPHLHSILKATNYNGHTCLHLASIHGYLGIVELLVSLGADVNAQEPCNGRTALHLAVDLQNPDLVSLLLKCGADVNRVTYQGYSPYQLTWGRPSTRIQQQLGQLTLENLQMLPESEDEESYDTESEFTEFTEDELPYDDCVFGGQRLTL
Procedure, shortened: (§5)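 A549 cells preincubated 1 h with or without the proteasome inhibitor MG-132 (20 µM) or with compound at various concentrations. Then stimulated 15 min with IL-1α (0.25 ng/mL) or TNF-α (2.5 ng/mL), or left unstimulated, with compound present. IκBα phosphorylation then examined.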

A549 [10] = experiment: Inhibition of NF-kappaB p50 nuclear translocation in IL1alpha-stimulated human A549 cells at 30 to 100 uM incubated for 1 hr prior IL1alpha challenge measured after 30 mins by Western blot analysis; format: cell-based
Procedure, shortened: (§6)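 A549 cells pretreated 1 h with compound at the stated concentrations, then stimulated 30 min with IL-1α (0.25 ng/mL) or TNF-α. p65 and p50 subunits then assessed for movement from cytoplasm to nucleus.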

A549 [11] = experiment: Inhibition of NFkappaB-mediated ICAM1 protein expression in IL1alpha-stimulated human A549 cells preincubated for 1 hr prior IL1alpha challenge measured after 6 hrs by Western blot analysis; format: cell-based
[12] = molecular target: Transcription factor p65 (Homo sapiens) (UniProt Q04206); experiment: Inhibition of NF-kappaB p65 nuclear translocation in IL1alpha-stimulated human A549 cells at 30 to 100 uM incubated for 1 hr prior IL1alpha challenge measured after 30 mins by Western blot analysis; format: cell-based; procedure, shortened: as §6
Transcription factor p65 (Homo sapiens), sequence (Q04206 whole entry): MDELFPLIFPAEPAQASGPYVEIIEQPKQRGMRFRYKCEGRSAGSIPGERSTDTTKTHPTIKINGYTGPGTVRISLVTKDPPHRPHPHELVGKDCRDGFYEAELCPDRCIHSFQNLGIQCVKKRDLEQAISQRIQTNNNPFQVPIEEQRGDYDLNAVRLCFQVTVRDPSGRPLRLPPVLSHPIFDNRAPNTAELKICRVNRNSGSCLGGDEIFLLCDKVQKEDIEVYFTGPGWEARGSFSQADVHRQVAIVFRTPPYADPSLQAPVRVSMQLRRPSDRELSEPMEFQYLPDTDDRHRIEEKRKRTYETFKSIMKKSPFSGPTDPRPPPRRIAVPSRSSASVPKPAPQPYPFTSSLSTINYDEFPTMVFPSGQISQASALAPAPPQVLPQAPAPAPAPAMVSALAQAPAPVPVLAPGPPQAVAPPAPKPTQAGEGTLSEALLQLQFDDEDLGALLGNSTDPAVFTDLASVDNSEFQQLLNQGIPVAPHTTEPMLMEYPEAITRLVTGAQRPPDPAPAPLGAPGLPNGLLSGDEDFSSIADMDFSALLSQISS

[13] = molecular target: T1, NF-kappa-B inhibitor alpha (Homo sapiens); experiment: Inhibition of TNF-alpha-induced IkappaBalpha phosphorylation in human A549 cells at 100 uM incubated for 1 hr prior TNFalpha challenge measured after 15 mins by Western blot analysis in the presence of proteasome inhibitor MG-132; format: cell-based; procedure, shortened: as §5
A549 [14] = experiment: Inhibition of NF-kappaB p50 nuclear translocation in TNFalpha-stimulated human A549 cells at 30 to 100 uM incubated for 1 hr prior TNFalpha challenge measured after 30 mins by Western blot analysis; format: cell-based; procedure, shortened: as §6
A549 [15] = experiment: Inhibition of NFkappaB-mediated ICAM1 protein expression in TNFalpha-stimulated human A549 cells preincubated for 1 hr prior TNFalpha challenge measured after 6 hrs by Western blot analysis; format: cell-based
[16] = molecular target: Transcription factor p65 (Homo sapiens) (UniProt Q04206); experiment: Inhibition of NF-kappaB p65 nuclear translocation in TNFalpha-stimulated human A549 cells at 30 to 100 uM incubated for 1 hr prior TNFalpha challenge measured after 30 mins by Western blot analysis; format: cell-based; procedure, shortened: as §6
A549 [17] = experiment: Cytotoxicity against human A549 cells at 100 to 320 uM after 24 hrs by MTT assay; format: cell-based; conditions: a549, 24 h
[18] = molecular target: T1, NF-kappa-B inhibitor alpha (Homo sapiens); experiment: Inhibition of IL1alpha-induced IkappaBalpha phosphorylation in human A549 cells at 10 to 100 uM incubated for 1 hr prior to IL1alpha challenge measured after 15 mins by Western blot analysis in the presence of proteasome inhibitor MG-132; format: cell-based; procedure, shortened: as §5
A549 [19] = experiment: Cytotoxicity against human A549 cells at 100 uM up to 7 hrs by crystal violet staining; format: cell-based; conditions: a549, 7 h
A549 [20] = experiment: Cytotoxicity against human A549 cells at 100 uM up to 7 hrs by MTT assay; format: cell-based; conditions: a549, 7 h
[21] = molecular target: T1, NF-kappa-B inhibitor alpha (Homo sapiens); experiment: Inhibition of TNF-alpha-induced IkappaBalpha phosphorylation in human A549 cells at 10 to 100 uM incubated for 1 hr prior to TNFalpha challenge measured after 15 mins by Western blot analysis in the presence of proteasome inhibitor MG-132; format: cell-based; procedure, shortened: as §5
[22] = molecular target: Transcription factor p65 (Homo sapiens) (UniProt Q04206); experiment: Inhibition of NF-kappaB p65 nuclear translocation in TNFalpha-stimulated human A549 cells at 100 uM incubated for 1 hr prior TNFalpha challenge measured after 30 mins by Western blot analysis; format: cell-based; procedure, shortened: as §6
A549 [23] = experiment: Inhibition of NF-kappaB p50 nuclear translocation in TNFalpha-stimulated human A549 cells at 100 uM incubated for 1 hr prior TNFalpha challenge measured after 30 mins by Western blot analysis; format: cell-based; procedure, shortened: as §6
[24] = molecular target: Transcription factor p65 (Homo sapiens) (UniProt Q04206); experiment: Inhibition of NF-kappaB p65 nuclear translocation in IL1alpha-stimulated human A549 cells at 100 uM incubated for 1 hr prior IL1alpha challenge measured after 30 mins by Western blot analysis; format: cell-based; procedure, shortened: as §6
A549 [25] = experiment: Inhibition of NF-kappaB p50 nuclear translocation in IL1alpha-stimulated human A549 cells at 100 uM incubated for 1 hr prior IL1alpha challenge measured after 30 mins by Western blot analysis; format: cell-based; procedure, shortened: as §6

Compound	inhibition (A549 [1])	IC50 [2]	inhibition (A549 [3])	IC50 [4]	IC50 (A549 [5])	inhibition (A549 [6])	inhibition (A549 [7])	selectivity ratio [8]	inhibition [9]	inhibition (A549 [10])	inhibition (A549 [11])	inhibition [12]	inhibition [13]	inhibition (A549 [14])	inhibition (A549 [15])	inhibition [16]	further results
C[C@@H]1C(=O)O[C@H]2[C@H]1CC[C@@]1(C)CCC(=O)[C@@H](C)[C@H]21	inactive	> 320 µM	inactive	> 320 µM	> 320 µM												
C[C@H]1[C@@H]2[C@H]3OC(=O)[C@@H](C)[C@@H]3CC[C@@]2(C)C=C[C@@H]1O	inactive	> 320 µM	inactive	> 320 µM	> 320 µM												
C=C1C(=O)O[C@@H]2[C@H]3[C@H](C)C(=O)CC[C@]3(C)CC[C@@H]12	Dose-dependent effect	6.2 µM	Dose-dependent effect	4.3 µM	110 µM	Active	Active	10	Active	Active	Dose-dependent effect	Active	Active	Active	Dose-dependent effect	Active	
C=C1C(=O)O[C@@H]2[C@H]3[C@H](C)C(=O)C=C[C@]3(C)CC[C@@H]12	Dose-dependent effect	10 µM	Dose-dependent effect	4.3 µM	120 µM	Active	Active	10	Active	Active	Dose-dependent effect	Active	Active	Active	Dose-dependent effect	Active	
C=C1C(=O)O[C@@H]2[C@H]3[C@H](C)[C@@H](O)C=C[C@]3(C)CC[C@@H]12	Dose-dependent effect	23 µM	Dose-dependent effect	6.1 µM	140 µM	inactive	inactive	10	inactive	Active	Dose-dependent effect	Active	inactive	Active	Dose-dependent effect	Active	
C=C1C(=O)O[C@@H]2[C@H]3[C@H](C)C(=O)[C@H](Br)C[C@]3(C)CC[C@@H]12	Dose-dependent effect	3.4 µM	Dose-dependent effect	2.8 µM	88 µM	Active	Active	10	Active	Active	Dose-dependent effect	Active	Active	Active	Dose-dependent effect	Active	
C[C@@H]1C(=O)O[C@H]2[C@H]1CC[C@@]1(C)C[C@@H](Br)C(=O)[C@@H](C)[C@H]21	Dose-dependent effect	10 µM	Dose-dependent effect	4.6 µM	> 320 µM	Active	inactive			Active	Dose-dependent effect	Active		Active	Dose-dependent effect	Active	Activity (A549 [17]): Toxic; inhibition [18]: Active; Activity (A549 [19]): Non-toxic; Activity (A549 [20]): Non-toxic; inhibition [21]: Active
C[C@@H]1C(=O)O[C@H]2[C@H]1CC[C@@]1(C)C=CC(=O)[C@@H](C)[C@H]21	Dose-dependent effect	52 µM	Dose-dependent effect	34 µM	> 320 µM						Dose-dependent effect				Dose-dependent effect		inhibition [22]: Active; Activity (A549 [17]): Toxic; inhibition (A549 [23]): Active; inhibition [24]: Active; inhibition (A549 [25]): Active

Reference: ChEMBL document CHEMBL1938246, “Eudesmane-type sesquiterpene lactones inhibit multiple steps in the NF-κB signaling pathway induced by inflammatory cytokines” (Bioorg Med Chem Lett, 2012)
